Results pooled from the literature.
Lines come from different studies, so protocols differ.
Target: Mitogen-activated protein kinase kinase kinase 19 (MAP3K19, Homo sapiens, UniProt Q56UN5)
Residues used in one study (Q56UN5 1-1328): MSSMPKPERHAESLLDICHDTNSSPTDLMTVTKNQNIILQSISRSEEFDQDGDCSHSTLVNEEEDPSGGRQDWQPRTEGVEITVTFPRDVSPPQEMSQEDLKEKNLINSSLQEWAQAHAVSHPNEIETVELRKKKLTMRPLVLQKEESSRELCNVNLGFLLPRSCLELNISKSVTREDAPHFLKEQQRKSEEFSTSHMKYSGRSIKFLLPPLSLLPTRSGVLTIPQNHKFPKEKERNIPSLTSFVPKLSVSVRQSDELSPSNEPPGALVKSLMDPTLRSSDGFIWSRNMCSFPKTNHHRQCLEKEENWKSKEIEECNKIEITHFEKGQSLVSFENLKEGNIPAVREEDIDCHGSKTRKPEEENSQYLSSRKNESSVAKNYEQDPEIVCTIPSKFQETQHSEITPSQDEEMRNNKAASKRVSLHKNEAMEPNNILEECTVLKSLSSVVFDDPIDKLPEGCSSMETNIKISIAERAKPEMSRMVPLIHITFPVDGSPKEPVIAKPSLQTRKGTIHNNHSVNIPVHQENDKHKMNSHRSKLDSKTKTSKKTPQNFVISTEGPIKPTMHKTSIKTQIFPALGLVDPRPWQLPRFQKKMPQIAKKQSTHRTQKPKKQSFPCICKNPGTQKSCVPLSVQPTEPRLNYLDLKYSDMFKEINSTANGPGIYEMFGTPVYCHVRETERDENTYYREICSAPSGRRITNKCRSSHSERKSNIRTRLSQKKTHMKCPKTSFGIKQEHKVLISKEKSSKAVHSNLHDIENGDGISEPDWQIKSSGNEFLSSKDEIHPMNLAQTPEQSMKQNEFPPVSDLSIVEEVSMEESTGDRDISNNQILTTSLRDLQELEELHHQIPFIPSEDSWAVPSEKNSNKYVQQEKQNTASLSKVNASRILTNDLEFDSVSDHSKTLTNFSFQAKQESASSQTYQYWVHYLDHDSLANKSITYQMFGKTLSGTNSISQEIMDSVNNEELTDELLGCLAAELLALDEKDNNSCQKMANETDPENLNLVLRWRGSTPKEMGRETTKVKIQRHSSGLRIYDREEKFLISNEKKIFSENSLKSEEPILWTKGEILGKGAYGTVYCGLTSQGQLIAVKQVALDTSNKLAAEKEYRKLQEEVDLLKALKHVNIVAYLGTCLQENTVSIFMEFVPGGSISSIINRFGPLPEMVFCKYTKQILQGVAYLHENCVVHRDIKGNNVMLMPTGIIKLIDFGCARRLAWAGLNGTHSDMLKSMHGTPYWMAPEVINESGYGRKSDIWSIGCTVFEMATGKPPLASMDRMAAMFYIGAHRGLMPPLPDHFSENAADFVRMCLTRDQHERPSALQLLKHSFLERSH

SMILES	assay	conditions	remaining binding [%]
CN(C)c1nccc(-c2cnn3ncccc23)n1	binding	1 µM	50
O=C(c1ccc(Nc2ncc(Cl)c(-c3ccc(Cl)s3)n2)cc1)N1CCC(N2CCCC2)CC1	binding, competition with immobilised ligand	1 µM	0
CCCOc1ccc([C@@H]2[C@@H](C(=O)O)[C@H](c3ccc4c(c3)OCO4)CN2CC(=O)Nc2c(CC)cccc2CC)cc1	cell-free assay, competition with immobilised ligand	1 µM	93
c1cncc(-c2cccc(Nc3nccc(NC4CCCCC4)n3)c2)c1	binding, competition with immobilised ligand	10 µM	18
C[C@@H](c1ccc(-n2cnc3c(N)ncnc32)cc1)N1CCc2nn(C)c(Cc3ccccc3)c2C1=O	binding, competition with immobilised ligand	0.1 µM	47
O=C(Nc1c[nH]nc1C(=O)NC1CCNCC1)c1cc(F)cc(F)c1	binding, competition with immobilised ligand	1 µM	100
C=CC(=O)N1CCC(C(=O)NCC(=O)N2CCN(c3nc(-c4cnc(N)nc4C(F)F)nc(N4CCOCC4)n3)CC2)CC1	binding, competition with immobilised ligand	1 µM	42
CNC(=O)[C@@H]1CC[C@@H](n2c(-c3ccc4cnccc4c3)nc3ccc(C(=O)NCc4cccc(C(N)=O)c4)cc32)C1	binding, competition with immobilised ligand	1 µM	100
CO[C@H]1CC[C@H](CNc2ccc(S(=O)(=O)NC(=O)c3ccc(N4CCN(CC5=C(c6ccc(Cl)cc6)CC(C)(C)CC5)CC4)cc3Oc3cnc4[nH]ccc4c3)cc2[N+](=O)[O-])CC1	cell-free assay, competition with immobilised ligand	1 µM	64
CN(C)c1ncc(F)c(-c2cnn3ncccc23)n1	binding	1 µM	69
Cc1nc(C2CCN(C(=O)c3ccc(OC(F)(F)F)cc3N)CC2)c2ncc(N3CCN(C)CC3)cc2n1	cell-free assay, competition with immobilised ligand	1 µM	79
O=C(c1ccc(Nc2nccc(-c3cc4ccccc4s3)n2)cc1)N1CCC(N2CCCC2)CC1	binding, competition with immobilised ligand	1 µM	0
Cc1cc(C)c(-n2ccn3nc(-c4cccnc4)cc23)cc1NC(=O)c1cc(C#N)cc(S(F)(F)(F)(F)F)c1	cell-free assay, competition with immobilised ligand	0.1 µM	99.5
N[C@@H]1CCN(c2nccc(-c3cnn4ncccc34)n2)C1	binding	1 µM	76
O=C(NCCCN1CCOCC1)c1ccc(Nc2ncc(Cl)c(-c3ccc(Cl)s3)n2)cc1	binding, competition with immobilised ligand	1 µM	0
COc1ccnn2ncc(-c3ccnc(N(C)C)n3)c12	binding	1 µM	54
COc1cnc(Nc2cccc(S(N)(=O)=O)c2)nc1N1CCN(c2ccccc2)C(=O)C1	binding, competition with immobilised ligand	1 µM	32
Cc1cc(NC(=O)c2cccc(S(F)(F)(F)(F)F)c2)cc(-n2ccn3nc(-c4cccnc4)cc23)c1	cell-free assay, competition with immobilised ligand	1 µM	100
F[C@@H]1CCN(c2nccc(-c3cnn4ncccc34)n2)C1	binding	1 µM	89
Cc1cc(-n2nc(Cc3cc(F)cc(C(F)(F)F)c3)nc2C)ccc1C(N)=O	cell-free assay, competition with immobilised ligand	1 µM	98
CN(c1nccc(-c2cnn3ncccc23)n1)C1CC1	binding	1 µM	99
